Kir21 inh: inhibitors of mouse Kir2.1 inward-rectifier potassium channel | hit rate 0.85% among 310,000 | Inward rectifier potassium channel 2 (Mus musculus), P35561 | B-score at 10 µM | HEK293-Kir2.1, FluxOR thallium flux fluorescence; active compounds read low;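 active = fluorescence ratio B-score at or below minus 3 SD of library scores, with starting-brightness B-score within 2 SD, cut at about -4.2 in these data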;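 also: channel flux triggered by added potassium and thallium sulfate stimulus; B-score of peak minus minimum fluorescence over baseline after thallium stimulus; more negative B-score means stronger Kir2.1 block with less thallium influx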
KCNK9 block: KCNK9 potassium channel inhibitors, primary screen, HEK293 cells, thallium flux; Potassium channel subfamily K member 9 (Homo sapiens), Q9NPC2; FluxOR thallium flux fluorescence; active compounds read low; B-score at 10 µM; hit rate 1.2% among 310,000; AID 488922, 2010;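 active = ratio B-score over 3 SD below the library mean, with starting fluorescence within 5 SD of its mean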;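 also: negative B-score means less thallium flux so channel inhibition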
KCNK3 block: human KCNK3 channel inhibitors, primary screen, CHO cells, FluxOR thallium flux, B-score. hit rate 0.84% among 340,000. AID 602410, 2012. B-score at 10 µM. FluxOR fluorescence; active compounds read low;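 active = B-score under library mean minus 4 SD, starting fluorescence ratio at most library mean plus 5 SD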;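 also: more negative B-score means stronger inhibition of thallium flux through KCNK3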
Target sequence (O14649 whole entry, looked up): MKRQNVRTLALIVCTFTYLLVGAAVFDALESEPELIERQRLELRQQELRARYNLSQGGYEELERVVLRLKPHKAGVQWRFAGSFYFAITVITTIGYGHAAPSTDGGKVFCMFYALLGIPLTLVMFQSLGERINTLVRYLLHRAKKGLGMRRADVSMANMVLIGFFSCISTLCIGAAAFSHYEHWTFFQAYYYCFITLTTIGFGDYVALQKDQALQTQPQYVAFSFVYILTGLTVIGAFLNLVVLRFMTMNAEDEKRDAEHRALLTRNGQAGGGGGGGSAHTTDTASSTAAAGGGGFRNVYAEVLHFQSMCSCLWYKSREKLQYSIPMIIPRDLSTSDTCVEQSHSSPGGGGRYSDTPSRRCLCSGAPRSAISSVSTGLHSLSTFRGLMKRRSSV
hERG rescue: hERG rescue from dofetilide block, primary screen, cell-based, CHO-hERG, FluxOR thallium flux, dofetilide IC70; Voltage-gated inwardly rectifying potassium channel KCNH2 (Homo sapiens), Q12809; dofetilide IC70 present; activation (rescue from dofetilide block), less the hit threshold, % at 10 µM; hit rate 0.51% among 310,000; AID 1511, 2009;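 active = activation above the mean of controls blocked by dofetilide plus 5 SD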;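 also: thallium influx through hERG after potassium depolarization seen as dye fluorescence rise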
KCNQ1 pot: potentiators or activators of KCNQ1 channel, primary screen, cell-based, thallium flux, high-throughput; Potassium voltage-gated channel subfamily KQT member 1 (Homo sapiens), P51787; CHO-K1 KCNQ1, thallium flux FluxOR fluorescence; active compounds read high; B-score at 10 µM; hit rate 0.35% among 310,000; AID 2648, 2010;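 active = fluorescence ratio B-score, a plate-corrected score, at least three library SD, with initial intensity B-score within 5 SD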
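Material: CHO-K1 cells stably expressing KCNQ1. Medium: assay buffer for compound exposure, DMSO matched across wells. Reagent: K+/Tl+ depolarizing stimulus. Compound dosing: single-concentration screen. Times: 37 °C overnight plating, 90-min dark dye load, 20-min compound pretreatment. Technique: FluxOR Tl+ flux fluorescence.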
KCNQ1 block: inhibitors of human KCNQ1 channel, primary screen, cell-based, thallium flux, high-throughput. CHO-K1 KCNQ1, FluxOR thallium flux fluorescence; active compounds read high. B-score at 10 µM. hit rate 1.3% among 310,000. Potassium voltage-gated channel subfamily KQT member 1 (Homo sapiens), P51787;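 active = compounds whose thallium flux B-score, printed positive for inhibition, exceeds three library SD while starting fluorescence stays within three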;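 also: channel opened by potassium depolarization with thallium stimulus after 20 min compound exposure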
KCNK9 block conf: KCNK9 potassium channel inhibitors, confirmation, HEK293 cells, thallium flux, duplicate | AID 492992, 2010 | FluxOR thallium flux fluorescence | hit rate 43% among 4,900 | inhibition, % at 10 µM | shares compounds with KCNK9 block;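 active = thallium signal inhibited by more than 5 SD of the compound-free buffer control wells, on both duplicate plates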;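 also: 0% = assay buffer control wells without compound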
Kir21 sel: mouse Kir2.1 channel inhibition, confirmation, selectivity assay for KCNK9 modulator project, cell-based, HEK293, thallium flux | shares compounds with KCNK9 block | Kir2.1 cells, FluxOR thallium flux fluorescence | inhibition, % at 10 µM | hit rate 4% among 4,900 | AID 492993, 2010;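 active = thallium signal drop more than 5 SD beyond the mean of the no-compound control wells, seen in both duplicate plates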;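 also: signal is fluorescence rise after thallium addition divided by baseline fluorescence; plate controls were assay buffer only for no effect and full block by chlorpromazine control for full effect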
HEK293 Tl ctr: thallium flux in non-induced HEK293 cells, confirmation, counter-screen for KCNK9 inhibitor project, cell-based, second counter screen, non-induced KCNK9-HEK293; FluxOR thallium flux; inhibition, % at 10 µM; hit rate 40% among 4,900; shares compounds with KCNK9 block;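 active = thallium signal drop beyond 5 SD of the untreated control mean, on both duplicate plates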;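 also: plate controls were buffer only IC0 wells for no effect and SID17386958 at its maximal inhibitory level for full effect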
* hit, by the source's call; i = inactive; x = no result given. A selection: hits, their analogues and other compounds. The true share with any hit is near 3.7%.

SMILES	Kir21 inh	KCNK9 block	KCNK3 block	hERG rescue	KCNQ1 pot	KCNQ1 block	KCNK9 block conf	Kir21 sel	HEK293 Tl ctr
O=C(O)c1ccc(-c2nc(-c3cccc(C(F)(F)F)c3)cs2)cc1	1.13	i	i	-14.4	i	i	i	i	i
O=C(NCc1cccc(Cl)c1)c1ccc(CS(=O)Cc2ccccc2Cl)o1 (configuration not stated)	-0.34	i	i	-3.9	i	i	x	x	x
CC(C)C[C@H](NC(=O)OC(C)(C)C)C(=O)N/N=C/c1ccc2nccnc2c1	0.56	i	i	-11.8	i	i	x	x	x
O=C(c1ccc(Cl)c(S(=O)(=O)N2CCc3ccccc32)c1)N1CCN(c2ccccc2O)CC1	x	x	i	x	x	x	x	x	x
CCOc1cc(C(=S)N2CCOCC2)ccc1OC(=O)c1ccc(C)cc1	-0.45	i	i	-8.6	i	i	x	x	x
COc1cc(C)c(C(=O)Oc2cc(C)c(C(=O)O)c(O)c2C)c(OC)c1C	-0.02	i	i	-9.2	i	i	i	i	i
COc1cc(/C=C2\C(=N)N3N=C(S(C)(=O)=O)SC3=NC2=O)cc(OC)c1OCCOc1ccccc1C	1.27	i	i	-31.2	i	i	i	i	i
O=C(OC1CO[C@H]2O[C@@H]1[C@H](OC(=O)c1ccccc1)[C@H]2OC(=O)c1ccccc1)c1ccccc1 (some centres not stated)	0.53	i	i	-11.8	i	i	i	i	i
O=C1C2C3C=CC(C3)C2C(=O)N1/N=C/c1ccc(-c2ccccc2[N+](=O)[O-])o1 (configuration not stated)	0.01	i	i	-4.0	i	i	x	x	x
COc1ccc(C(=O)CC(=O)C(=O)Nc2cc(Cl)c(OC)cc2OC)cc1	-1	i	i	-7.1	i	i	x	x	x
Cc1ccc(/C=C/C(=O)Nc2ccc([N+](=O)[O-])cc2)o1	0.97	i	i	-11.8	i	i	x	x	x
COc1ccccc1N1CCN(c2ccc3ccccc3n2)CC1	1.97	i	i	-4.2	i	i	x	x	x
O=C(N/N=C/c1ccncc1)c1ccccc1OCc1ccc(Br)cc1	-0.74	-8.93*	i	-9.4	i	i	i	i	i
Cc1ccc(NC2CCCN(C(=O)CCN3CCOCC3)C2)cc1C (configuration not stated)	1	i	i	-10.1	i	i	x	x	x
Cc1ccc(-c2ccc(C(=O)Nc3ccccc3)o2)c2ccccc12	0.9	i	i	-17.0	i	6*	i	i	i
COC(=O)C1=C(C)NC(C)=C(C(=O)OC)C1c1ccc(OC(=O)c2oc3ccccc3c2C)c(OC)c1	2.22	-9.59*	i	-10.1	i	i	62.0%*	i	33.5%*
CCc1ccc(NC(=O)COC(=O)/C(=C/c2ccccc2OC)c2ccccc2)cc1	1	i	i	-7.4	i	i	i	i	i
CC(=O)OCC1OC(Sc2cccc3cccnc23)C(OC(C)=O)C(OC(C)=O)C1OC(C)=O (configuration not stated)	1.26	i	i	-7.5	i	i	x	x	x
Cn1cc(/C=N/n2cnc3scc(-c4ccc(Cl)cc4)c3c2=O)c2ccccc21	-0.13	i	i	-4.7	i	i	i	i	i
C[C@@H](C(=O)NCc1ccccc1)[C@H]1C[C@]1(C)[C@H](NC(=O)OCc1ccccc1)c1ccccc1	1.24	-9.18*	i	-7.8	i	i	49.0%*	i	i
CCOc1cc(C(C(=O)NCC2CCCO2)N(C(=O)Cn2nnc3ccccc32)c2ccccc2OC)ccc1O (configuration not stated)	1.08	i	i	-8.2	i	i	x	x	x
CCOc1ccc(NC(=O)c2ccccc2OCC(=O)c2ccccc2)cc1	-2.57	-14.4*	i	-10.7	i	i	41.5%*	i	i
CCOC(=O)c1sc(=NC(=O)c2cccs2)n(C)c1C	-0.26	i	i	-2.0	i	i	x	x	x
CCOC(=O)C1(CC2CC2)CCN(Cc2cn(C)c3ccccc23)CC1	-2.61	i	i	-6.3	i	i	i	i	i
COc1cccc(CNC(=O)c2ccc(Cl)c(NC3=NC4CS(=O)(=O)CC4S3)c2)c1 (configuration not stated)	-2	i	i	-2.4	i	i	x	x	x
SMILES	Kir21 inh	KCNK9 block	KCNK3 block	hERG rescue	KCNQ1 pot	KCNQ1 block	KCNK9 block conf	Kir21 sel	HEK293 Tl ctr
CN(C)/C=c1\sc2c(C#N)cc(C(=O)c3ccc(Br)cc3)n2c1=O	0.19	-8.43*	i	-6.8	i	i	35.5%*	62.5%*	77.5%*
Cc1cc(C)nc(N=Nc2c(O)n(Cc3ccc(Cl)cc3)c3ccccc23)n1	0.12	-18.2*	i	-3.9	i	i	72.0%*	i	26.5%*
O=C(COc1ccccc1Cl)NNC(=O)c1ccc2c(=O)n3c(nc2c1)CCC3	x	x	i	x	x	x	x	x	x
Cc1nn(-c2ccccc2)c(-c2ccccc2)c1C(=O)O	-1.5	i	i	-3.5	i	i	x	x	x
Cn1cc(/C=N/n2cnc3scc(-c4ccccc4)c3c2=O)c2ccccc21	-2.46	i	i	-9.9	i	i	i	i	i
FC(F)Oc1ccc(C2N=C(c3ccccc3)NO2)cc1 (configuration not stated)	-0.1	i	i	-3.3	i	i	x	x	x
CC(=O)c1ccc(OCc2ncc(C(F)(F)F)cc2Cl)cc1	-0.47	i	i	-1.8	i	i	x	x	x
COc1ccc(C2CC(=O)Oc3c(C(CCN4CCCCC4)c4ccc(N(C)C)cc4)c(OC)cc(OC)c32)cc1 (configuration not stated)	1.18	i	i	-9.6	i	i	x	x	x
COc1ccc(NC(=O)CN2CCN(CC(=O)Nc3cc(OC)cc(OC)c3)CC2)cc1	x	x	i	x	x	x	x	x	x
